Assays:
[1] = test system: BXPC-3; experiment: Cytotoxicity against human BxPC3 cells assessed as cell growth at 1 uM after 72 hrs by MTT assay relative to untreated control; type: functional; conditions: BXPC-3, 72 h, read-out: Activity
Method in brief: (§1)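 After 72 h of exposure, growth was read with MTS (CellTiter 96 AQueous One) colorimetric reagent as percent of control-treated cells (100%). Mean of at least two independent experiments run in triplicate.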

[2] = test system: BXPC-3; experiment: Cytotoxicity against human BxPC3 cells assessed as cell growth at 10 uM after 72 hrs by MTT assay relative to untreated control; type: functional; conditions: BXPC-3, 72 h, read-out: Activity; method in brief: as §1
[3] = test system: MIA PaCa-2; experiment: Cytotoxicity against human MIAPaCa2 cells assessed as cell growth at 1 uM after 72 hrs by MTT assay relative to untreated control; type: functional; conditions: MIA PaCa-2, 72 h, read-out: Activity; method in brief: as §1
[4] = test system: MIA PaCa-2; experiment: Cytotoxicity against human MIAPaCa2 cells assessed as cell growth at 10 uM after 72 hrs by MTT assay relative to untreated control; type: functional; conditions: MIA PaCa-2, 72 h, read-out: Activity; method in brief: as §1
[5] = test system: PANC-1; experiment: Cytotoxicity against human PANC1 cells assessed as cell growth at 1 uM after 72 hrs by MTT assay relative to untreated control; type: functional; conditions: PANC-1, 72 h, read-out: Activity; method in brief: as §1
[6] = test system: PANC-1; experiment: Cytotoxicity against human PANC1 cells assessed as cell growth at 10 uM after 72 hrs by MTT assay relative to untreated control; type: functional; conditions: PANC-1, 72 h, read-out: Activity; method in brief: as §1
[7] = Toxicity against human normal Hematopoietic Progenitor Cells isolated from human cord blood at 1 uM after 18 hrs by MTT assay relative to untreated control

SMILES	growth at 1 µM [1] [%]	growth at 10 µM [2] [%]	growth at 1 µM [3] [%]	growth at 10 µM [4] [%]	growth at 1 µM [5] [%]	growth at 10 µM [6] [%]	Activity [7]
C=C1C(=O)O[C@@H](c2ccc(OC)cc2)[C@H]1C (relative stereo)	128	13	109	9	130	32	
C=C1C(=O)OCC1c1ccccc1 (stereo not given)		40		14		31	
C=C1C(=O)O[C@H](c2ccc3ccccc3c2)[C@H]1c1ccccc1 (relative stereo)	60	1	29	3	53	13	Non-toxic
C/C1=C\CC[C@@]2(C)O[C@@H]2[C@H]2OC(=O)C(CN(C)C)[C@@H]2CC1 (stereo not given in full) [DIMETHYLAMINOPARTHENOLIDE]	92	7	73	2	117	17	Non-toxic
C=C1C(=O)O[C@@H](C2CCCCC2)[C@H]1c1ccccc1 (relative stereo)		95		81		104	
C=C1C(=O)O[C@@H](c2ccccc2)[C@H]1c1ccccc1 (relative stereo)	51	8	32	3	108	38	
C=C1C(=O)O[C@@H]2C3O[C@]3(C)CC/C=C(\C)CC[C@@H]12 (stereo not given in full)	92	6	78	3	132	12	
C=C1C(=O)O[C@H](c2ccc(OC)cc2)[C@H]1c1ccccc1 (relative stereo)	73	0	54	0	80	0	
C=C1C(=O)O[C@@H](C(C)C)[C@H]1C (relative stereo)		153		143		119	
C=C1C(=O)O[C@H](c2ccc(C)cc2)[C@H]1c1ccccc1 (relative stereo)	67	0	26	2	105	0	Non-toxic
C/C=C1\C(=O)O[C@H](c2ccc(OC)cc2)[C@H]1C (relative stereo)		179		124		139	
C=C1C(=O)O[C@@H](c2ccc3ccccc3c2)[C@H]1c1ccccc1 (relative stereo)	104	1	125	6	98	33	
C=C1C(=O)O[C@@H](c2c(F)c(F)c(F)c(F)c2F)[C@H]1C (relative stereo)	98	89	120	53	86	70	
C=C1C(=O)O[C@H](c2ccc3ccccc3c2)[C@H]1C (relative stereo)	113	27	74	4	139	22	
C=C1CC(c2ccccc2)OC1=O (stereo not given)		136		106		135	
C/C=C1\C(=O)O[C@@H](c2ccc([N+](=O)[O-])cc2)[C@H]1C (relative stereo)		117		110		106	
C=C1C(=O)O[C@@H](c2ccccc2)[C@H]1C (relative stereo)	98	41	114	14	143	62	
C=C1C(=O)O[C@H](c2ccccc2)[C@H]1c1ccccc1 (relative stereo)	86	1	30	1	116	1	Non-toxic
C=C1C(=O)O[C@H](c2ccc(C(F)(F)F)cc2)[C@H]1c1ccccc1 (relative stereo)	138	13	142	5	152	33	
